Experimental data as given in ChEMBL document CHEMBL1641414, “Synthesis and pharmacological evaluation of 4-(3,4-dichlorophenyl)-N-methyl-1,2,3,4-tetrahydronaphthalenyl amines as triple reuptake inhibitors” (Bioorg Med Chem, 2011).
pIC50: −log10 of the molar value.

Experiments:
[1] = molecular target: Sodium-dependent noradrenaline transporter (Homo sapiens, UniProt P23975); test: Inhibition of [3H]norepinephrine reuptake at human NET expressed in MDCK cells by scintillation counting; format: cell-based
[2] = molecular target: Sodium-dependent dopamine transporter (Homo sapiens, UniProt Q01959); test: Inhibition of [3H]dopamine reuptake at human DAT expressed in CHOK1 cells by scintillation counting; format: cell-based, CHO-K1
[3] = Half life in human liver microsome; format: ADME; settings: liver microsomes
Method in brief: (§1)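 Microsomal stability and CYP inhibition were run by a contract laboratory under its standard protocols. Stability was measured in human and mouse liver microsomes and reported as t1/2 in min. Midazolam was the reference substrate for CYP3A4.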

[4] = Half life in mouse liver microsome; format: ADME; settings: liver microsomes; method in brief: as §1
[5] = molecular target: Cytochrome P450 2C9 (Homo sapiens, UniProt P11712); test: Inhibition of CYP2C9; format: ADME; method in brief: as §1
[6] = molecular target: Cytochrome P450 2C19 (Homo sapiens, UniProt P33261); test: Inhibition of CYP2C19; format: ADME
[7] = molecular target: Cytochrome P450 2D6 (Homo sapiens, UniProt P10635); test: Inhibition of CYP2D6; format: ADME; method in brief: as §1
[8] = molecular target: Cytochrome P450 3A4 (Homo sapiens, UniProt P08684); test: Inhibition of CYP3A4; format: ADME; method in brief: as §1
[9] = molecular target: Voltage-gated inwardly rectifying potassium channel KCNH2 (Homo sapiens, UniProt Q12809); test: Inhibition of human ERG
[10] = Ratio of drug level in whole brain to plasma of mouse at 30 mg/kg, po after 120 mins; format: ADME, organism-based; design: dose 30 mg/kg, route oral; settings: read-out: BPR
Method in brief: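 Male mice were dosed orally once with the HCl salt at 3, 10 and 30 mg/kg, with a 120 min pretreatment before the 5 min tail suspension test. There were 10–12 mice per group. Afterwards, whole brain (ng/g) and plasma (ng/mL) samples were taken from the tested animals to give the brain-to-plasma ratio.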

[11] = test system: Mus musculus; test: Antidepressant activity in po dosed mouse assessed as decrease in immobility after 120 mins by tail suspension test; format: functional, organism-based
Method in brief: (§2)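 Male mice (10–12 per group) dosed orally once, 120 min pretreatment, then suspended by the tail. Immobility recorded automatically for 5 min, scored blind, compared with a vehicle group. One-way ANOVA with post-hoc comparisons, p <0.05 taken as significant.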

[12] = test system: Mus musculus; test: Antidepressant activity in mouse assessed as decrease in immobility at 100 mg/kg, po after 120 mins by tail suspension test; format: functional; settings: 2 h; method in brief: as §2
[13] = test system: Mus musculus; test: Antidepressant activity in mouse assessed as decrease in immobility at 10 mg/kg, po after 120 mins by tail suspension test; format: functional; settings: 2 h; method in brief: as §2
[14] = test system: Mus musculus; test: Antidepressant activity in mouse assessed as decrease in immobility at 30 mg/kg, po after 120 mins by tail suspension test; format: functional; settings: 2 h; method in brief: as §2
[15] = Drug level in mouse plasma at 3 mg/kg, po after 120 mins; format: ADME, organism-based; design: dose 3 mg/kg, route oral; settings: read-out: Drug uptake
Method in brief: (§3)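 Male mice given the HCl salt orally at 3, 10 or 30 mg/kg. Plasma and whole brain were sampled from the tail suspension test animals after the 120 min pretreatment. Levels reported as ng/mL for plasma and ng/g for brain.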

[16] = Drug level in mouse plasma at 10 mg/kg, po after 120 mins; format: ADME, organism-based; design: dose 10 mg/kg, route oral; settings: read-out: Drug uptake; method in brief: as §3
[17] = Drug level in mouse plasma at 30 mg/kg, po after 120 mins; format: ADME, organism-based; design: dose 30 mg/kg, route oral; settings: read-out: Drug uptake; method in brief: as §3
[18] = Drug level in mouse whole brain at 3 mg/kg, po after 120 mins; format: ADME, organism-based; design: dose 3 mg/kg, route oral; settings: in vivo, 2 h; method in brief: as §3
[19] = Drug level in mouse whole brain at 10 mg/kg, po after 120 mins; format: ADME, organism-based; design: dose 10 mg/kg, route oral; settings: in vivo, 2 h; method in brief: as §3
[20] = Drug level in mouse whole brain at 30 mg/kg, po after 120 mins; format: ADME, organism-based; design: dose 30 mg/kg, route oral; settings: in vivo, 2 h; method in brief: as §3
[21] = Plasma protein binding in mouse at 3 to 30 mg/kg, po after 120 mins; format: ADME, organism-based; design: dose 3-30 mg/kg, route oral; settings: read-out: PPB
[22] = test system: Brain; test: fCmax in mouse brain at 3 to 30 mg/kg, po after 120 mins; format: ADME, organism-based; design: dose 3-30 mg/kg, route oral; settings: in vivo, 2 h
Method in brief: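 Brain free level estimated from measured brain concentration in the tail suspension test animals, corrected by mouse plasma protein binding.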

[23] = test system: Mus musculus; test: Neurotoxicity in mouse assessed as effect on locomotor activity at 3 to 30 mg/kg, po; format: toxicity, organism-based; design: dose 3-30 mg/kg, route oral; settings: in vivo
Method in brief: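 Mice pretreated orally with vehicle or compound, returned to the home cage, then placed individually in locomotor cages with infrared photocell beams. Horizontal and vertical activity monitored in 5 min intervals for up to 60 min; the first 5 min were assessed at 10 and 30 mg/kg. One-way ANOVA, p <0.05.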

Sequence of Cytochrome P450 2D6 (P10635 whole entry): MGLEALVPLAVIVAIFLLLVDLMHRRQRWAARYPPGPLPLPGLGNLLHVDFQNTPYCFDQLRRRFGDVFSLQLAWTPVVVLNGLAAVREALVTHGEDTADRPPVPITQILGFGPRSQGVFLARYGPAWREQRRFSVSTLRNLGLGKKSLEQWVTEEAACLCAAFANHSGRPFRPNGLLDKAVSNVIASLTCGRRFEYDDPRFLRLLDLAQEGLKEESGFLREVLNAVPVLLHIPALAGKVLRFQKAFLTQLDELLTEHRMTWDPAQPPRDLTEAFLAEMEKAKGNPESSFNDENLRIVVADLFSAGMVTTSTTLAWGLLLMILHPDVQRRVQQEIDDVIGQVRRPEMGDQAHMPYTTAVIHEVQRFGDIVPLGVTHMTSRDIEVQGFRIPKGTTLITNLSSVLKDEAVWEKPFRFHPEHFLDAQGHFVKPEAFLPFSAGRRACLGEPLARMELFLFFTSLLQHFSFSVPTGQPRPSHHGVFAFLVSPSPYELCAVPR
Sequence of Cytochrome P450 3A4 (P08684 whole entry): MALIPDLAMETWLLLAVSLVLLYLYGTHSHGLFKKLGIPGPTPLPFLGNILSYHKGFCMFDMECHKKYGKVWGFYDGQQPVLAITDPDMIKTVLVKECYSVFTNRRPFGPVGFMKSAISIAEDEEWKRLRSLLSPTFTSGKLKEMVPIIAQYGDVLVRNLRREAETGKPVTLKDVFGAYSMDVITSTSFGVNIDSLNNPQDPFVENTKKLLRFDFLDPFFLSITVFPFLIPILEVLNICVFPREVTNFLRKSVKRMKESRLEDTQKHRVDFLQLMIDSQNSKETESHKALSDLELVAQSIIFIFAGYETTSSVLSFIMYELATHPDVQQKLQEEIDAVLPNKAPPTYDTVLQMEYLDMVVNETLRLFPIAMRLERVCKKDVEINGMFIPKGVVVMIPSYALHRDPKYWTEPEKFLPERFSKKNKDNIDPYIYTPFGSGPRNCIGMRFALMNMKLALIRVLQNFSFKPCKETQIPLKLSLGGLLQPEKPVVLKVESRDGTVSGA
Sequence of Cytochrome P450 2C9 (P11712 whole entry): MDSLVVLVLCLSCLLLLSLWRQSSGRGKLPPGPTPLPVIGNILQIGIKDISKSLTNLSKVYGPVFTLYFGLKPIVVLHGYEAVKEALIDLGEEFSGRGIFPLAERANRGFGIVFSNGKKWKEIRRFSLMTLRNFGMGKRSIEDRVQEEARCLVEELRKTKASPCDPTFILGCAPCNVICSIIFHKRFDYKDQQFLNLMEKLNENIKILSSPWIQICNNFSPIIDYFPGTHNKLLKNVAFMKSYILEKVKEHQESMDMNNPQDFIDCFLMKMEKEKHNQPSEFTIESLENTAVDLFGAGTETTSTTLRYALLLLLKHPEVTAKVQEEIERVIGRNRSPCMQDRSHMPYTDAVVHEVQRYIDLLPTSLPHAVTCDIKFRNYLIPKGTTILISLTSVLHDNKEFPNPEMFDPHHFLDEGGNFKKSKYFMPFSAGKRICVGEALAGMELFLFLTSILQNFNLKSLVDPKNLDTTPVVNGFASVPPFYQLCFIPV
Sequence of Sodium-dependent dopamine transporter (Q01959 whole entry): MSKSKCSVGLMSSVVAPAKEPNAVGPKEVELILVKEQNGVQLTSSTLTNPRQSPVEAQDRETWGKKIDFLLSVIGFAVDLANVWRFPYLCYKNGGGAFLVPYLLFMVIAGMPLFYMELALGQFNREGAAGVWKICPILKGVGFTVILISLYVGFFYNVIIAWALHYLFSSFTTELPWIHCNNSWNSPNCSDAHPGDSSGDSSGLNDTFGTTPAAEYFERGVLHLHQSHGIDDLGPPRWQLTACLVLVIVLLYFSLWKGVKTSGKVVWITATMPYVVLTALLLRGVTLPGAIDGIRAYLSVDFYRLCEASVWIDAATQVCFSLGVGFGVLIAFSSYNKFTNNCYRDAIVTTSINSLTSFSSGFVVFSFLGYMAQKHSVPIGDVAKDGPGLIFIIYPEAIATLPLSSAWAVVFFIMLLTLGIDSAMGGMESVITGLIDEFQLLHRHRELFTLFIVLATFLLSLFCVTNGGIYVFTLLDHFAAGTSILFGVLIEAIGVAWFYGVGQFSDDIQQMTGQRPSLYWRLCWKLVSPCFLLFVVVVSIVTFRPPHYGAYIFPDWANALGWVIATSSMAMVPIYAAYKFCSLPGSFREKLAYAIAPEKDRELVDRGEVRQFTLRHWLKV
Sequence of Sodium-dependent noradrenaline transporter (P23975 whole entry): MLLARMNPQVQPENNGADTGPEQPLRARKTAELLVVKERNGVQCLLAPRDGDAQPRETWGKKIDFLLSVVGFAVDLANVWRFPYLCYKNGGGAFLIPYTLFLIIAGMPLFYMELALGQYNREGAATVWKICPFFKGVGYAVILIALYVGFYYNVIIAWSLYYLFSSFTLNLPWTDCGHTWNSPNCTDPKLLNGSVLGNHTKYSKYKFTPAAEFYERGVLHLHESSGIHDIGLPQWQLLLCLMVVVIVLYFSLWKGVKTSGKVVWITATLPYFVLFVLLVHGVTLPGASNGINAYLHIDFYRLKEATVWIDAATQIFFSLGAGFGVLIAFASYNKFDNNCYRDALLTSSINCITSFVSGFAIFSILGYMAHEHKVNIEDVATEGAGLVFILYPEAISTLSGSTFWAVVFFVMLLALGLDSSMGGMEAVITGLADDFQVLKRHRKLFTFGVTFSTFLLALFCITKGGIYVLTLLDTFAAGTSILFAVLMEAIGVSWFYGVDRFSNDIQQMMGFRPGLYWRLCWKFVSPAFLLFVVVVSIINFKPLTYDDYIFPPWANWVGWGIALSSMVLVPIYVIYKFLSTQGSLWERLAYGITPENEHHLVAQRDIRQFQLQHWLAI
Sequence of Cytochrome P450 2C19 (P33261 whole entry): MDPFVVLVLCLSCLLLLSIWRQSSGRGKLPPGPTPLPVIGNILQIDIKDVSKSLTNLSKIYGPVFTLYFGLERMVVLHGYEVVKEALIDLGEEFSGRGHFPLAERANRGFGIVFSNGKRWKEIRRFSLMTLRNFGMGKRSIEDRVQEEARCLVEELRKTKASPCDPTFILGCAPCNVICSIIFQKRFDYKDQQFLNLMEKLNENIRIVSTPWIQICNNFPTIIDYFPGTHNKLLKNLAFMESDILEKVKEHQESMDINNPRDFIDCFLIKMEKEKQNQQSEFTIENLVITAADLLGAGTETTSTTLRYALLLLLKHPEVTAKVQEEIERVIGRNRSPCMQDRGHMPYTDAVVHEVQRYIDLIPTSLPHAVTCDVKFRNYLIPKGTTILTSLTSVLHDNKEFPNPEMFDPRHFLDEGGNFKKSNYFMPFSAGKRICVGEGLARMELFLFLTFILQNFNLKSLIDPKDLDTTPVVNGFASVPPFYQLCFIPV
Sequence of Voltage-gated inwardly rectifying potassium channel KCNH2 (Q12809 whole entry): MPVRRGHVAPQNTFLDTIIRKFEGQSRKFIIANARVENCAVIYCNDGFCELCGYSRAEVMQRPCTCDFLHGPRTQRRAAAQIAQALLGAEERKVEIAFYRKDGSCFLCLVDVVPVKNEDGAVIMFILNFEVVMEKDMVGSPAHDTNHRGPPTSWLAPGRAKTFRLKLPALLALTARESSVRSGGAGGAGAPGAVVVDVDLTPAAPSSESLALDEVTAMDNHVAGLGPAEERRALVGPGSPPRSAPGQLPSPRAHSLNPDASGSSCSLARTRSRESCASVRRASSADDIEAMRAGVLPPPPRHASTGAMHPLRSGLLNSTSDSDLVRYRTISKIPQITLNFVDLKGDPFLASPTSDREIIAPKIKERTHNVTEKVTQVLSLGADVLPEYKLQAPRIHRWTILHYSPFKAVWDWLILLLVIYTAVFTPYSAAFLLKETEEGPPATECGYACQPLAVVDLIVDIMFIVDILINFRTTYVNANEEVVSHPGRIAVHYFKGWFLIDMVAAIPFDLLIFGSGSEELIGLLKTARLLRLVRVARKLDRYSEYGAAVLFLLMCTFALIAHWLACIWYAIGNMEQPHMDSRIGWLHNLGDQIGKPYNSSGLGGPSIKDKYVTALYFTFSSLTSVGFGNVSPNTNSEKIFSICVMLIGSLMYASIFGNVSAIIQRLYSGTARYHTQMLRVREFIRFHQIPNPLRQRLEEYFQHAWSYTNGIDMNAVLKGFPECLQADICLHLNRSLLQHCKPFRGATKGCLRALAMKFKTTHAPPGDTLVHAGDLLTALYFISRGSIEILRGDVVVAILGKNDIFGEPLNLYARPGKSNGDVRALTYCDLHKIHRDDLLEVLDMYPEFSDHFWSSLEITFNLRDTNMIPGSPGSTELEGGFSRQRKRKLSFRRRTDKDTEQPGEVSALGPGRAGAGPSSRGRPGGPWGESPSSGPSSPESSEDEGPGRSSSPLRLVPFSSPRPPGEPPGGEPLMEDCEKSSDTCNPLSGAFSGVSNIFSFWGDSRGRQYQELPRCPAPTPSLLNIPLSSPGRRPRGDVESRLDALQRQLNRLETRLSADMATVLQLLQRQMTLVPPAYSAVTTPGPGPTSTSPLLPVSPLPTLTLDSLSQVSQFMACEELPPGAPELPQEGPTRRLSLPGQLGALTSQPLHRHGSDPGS

| Compound | pIC50 [1] | pIC50 [2] | half-life [3] | half-life [4] | pIC50 [5] | pIC50 [6] | pIC50 [7] | pIC50 [8] | other results |
| --- | --- | --- | --- | --- | --- | --- | --- | --- | --- |
| CNC[C@H]1Cc2ccccc2[C@@H](c2ccc(Cl)c(Cl)c2)C1 | 6.43 | 6.32 |  |  |  |  |  |  |  |
| NCC[C@@H]1Cc2ccccc2[C@H](c2ccc(Cl)c(Cl)c2)C1 |  | 7.49 | > 5 h | > 5 h | < 4.60 | 5.42 | 6.58 | < 4.60 | pIC50 [9]: 4.88 |
| N[C@@H]1Cc2ccccc2[C@H](c2ccc(Cl)c(Cl)c2)C1 | 6.07 | 6.05 |  |  |  |  |  |  |  |
| N[C@H]1Cc2ccccc2[C@@H](c2ccc(Cl)c(Cl)c2)C1 | 6.76 | 6.76 |  |  |  |  |  |  |  |
| CN(C)[C@H]1Cc2ccccc2[C@@H](c2ccc(Cl)c(Cl)c2)C1 | 7.01 | 6.50 |  |  |  |  |  |  |  |
| CN[C@H]1CCc2ccccc2[C@H]1c1ccc(Cl)c(Cl)c1 | 5.14 | 5.79 | 0.917 h | 0.1 h | < 5.00 |  | 6.31 |  |  |
| CN[C@@H]1CCc2ccccc2[C@@H]1c1ccc(Cl)c(Cl)c1 | 6.95 | 6.25 | 0.917 h | 0.917 h | 5.12 |  | 7.48 |  |  |
| N[C@@H]1Cc2ccccc2[C@@H](c2ccc(Cl)c(Cl)c2)C1 | 6.14 | 6.39 |  |  |  |  |  |  |  |
| CN[C@H]1Cc2ccccc2[C@H](c2ccc(Cl)c(Cl)c2)C1 |  |  | > 5 h | > 5 h | < 4.60 | < 4.60 | 7.17 | < 4.60 |  |
| CN[C@H]1CC[C@@H](c2ccc(Cl)c(Cl)c2)c2ccccc21 [SERTRALINE] |  |  | > 2 h |  | < 5.00 | 6.51 | 5.85 |  |  |
| CN[C@@H]1Cc2ccccc2[C@H](c2ccc(Cl)c(Cl)c2)C1 |  | 6.55 | > 5 h | > 5 h | < 4.60 | < 4.60 | 7.70 | < 4.60 | pIC50 [9]: 5.28 |
| CN(C)C[C@H]1Cc2ccccc2[C@H](c2ccc(Cl)c(Cl)c2)C1 (mixture of isomers) | 6.51 | 6.47 |  |  |  |  |  |  |  |
| CN[C@@H]1Cc2ccccc2[C@@H](c2ccc(Cl)c(Cl)c2)C1 |  | 7.21 | > 5 h | 2 h | < 4.60 | 5.28 | 5.94 | < 4.60 | pIC50 [9]: 5.63 |
| CNC[C@H]1Cc2ccccc2[C@H](c2ccc(Cl)c(Cl)c2)C1 |  |  | > 5 h | > 5 h | < 4.60 | 5.11 | 7.39 | 4.70 | pIC50 [9]: 5.79 |
| CN(C)C[C@@H]1Cc2ccccc2[C@H](c2ccc(Cl)c(Cl)c2)C1 (racemic) | 6.25 | 6.48 |  |  |  |  |  |  |  |
| NCC[C@H]1Cc2ccccc2[C@@H](c2ccc(Cl)c(Cl)c2)C1 |  | 7.30 | > 5 h | > 5 h | < 4.60 | 5.79 | 4.86 | < 4.60 | pIC50 [9]: 5.82 |
| CN[C@@H]1CCc2ccccc2[C@H]1c1ccc(Cl)c(Cl)c1 | 5.78 | 6.67 | 1.58 h | 0.333 h | < 5.00 |  | 7.24 |  |  |
| CNC[C@@H]1Cc2ccccc2[C@H](c2ccc(Cl)c(Cl)c2)C1 | 6.68 | 6.95 | > 5 h | > 5 h | < 4.60 | 5.22 | 6.81 | < 4.60 | pIC50 [9]: 5.70 |
| CN(C)[C@@H]1Cc2ccccc2[C@H](c2ccc(Cl)c(Cl)c2)C1 | 6.79 | 6.56 |  |  |  |  |  |  |  |
| CNCCCN1c2ccccc2CCc2ccccc21 [DESIPRAMINE] |  |  |  |  |  |  |  |  | Kp at 2 h [10]: 40 |
| CN[C@H]1CCc2ccccc2[C@@H]1c1ccc(Cl)c(Cl)c1 | 6.12 | 7.04 | 1.77 h | 1.68 h | < 5.00 |  | 8.10 |  |  |
| CNC[C@@H]1Cc2ccccc2[C@@H](c2ccc(Cl)c(Cl)c2)C1 | 6.90 | 6.99 | > 5 h | 1.55 h | < 4.60 | 5.66 | 6.04 | < 4.60 |  |
| CN[C@H]1Cc2ccccc2[C@@H](c2ccc(Cl)c(Cl)c2)C1 |  |  | > 5 h | > 5 h | < 4.60 | 4.99 | 5.56 | 4.77 | pIC50 [9]: 5.80; inhibition [11]: Dose-dependent effect; inhibition in vivo at 100 mg/kg [12]: 30%; inhibition in vivo at 10 mg/kg [13]: 21%; inhibition in vivo at 30 mg/kg [14]: 50%; concentration at 2 h [15]: 96 ng/mL; concentration at 2 h [16]: 164 ng/mL; concentration at 2 h [17]: 344 ng/mL; Drug uptake [18]: 2830 ng; Drug uptake [19]: 6021 ng; Drug uptake [20]: 13571 ng; fraction unbound at 2 h [21]: 0.01; fCmax [22]: 440 nM; Activity [23]: Non-toxic |
| CN(C)[C@@H]1Cc2ccccc2[C@@H](c2ccc(Cl)c(Cl)c2)C1 | 6.76 | 6.75 |  |  |  |  |  |  |  |
